{"source": "ChEMBL document CHEMBL4118218", "about": "“Elucidating the inhibition of peptidoglycan biosynthesis in Staphylococcus aureus by albocycline, a macrolactone isolated from Streptomyces maizeus” (Bioorg Med Chem, 2018)", "key": {"Staphylococcus aureus [1]": {"system": "Staphylococcus aureus", "test": "Antibacterial activity against vancomycin-resistant Staphylococcus aureus isolate 10 after 16 hrs by broth micro dilution method", "type": "functional", "settings": "isolate 10, 16 h", "summary_of_the_method": "(§1)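 Mueller-Hinton broth microdilution. Bacteria were grown overnight at 37 °C with shaking, diluted 1:100 and grown to mid-exponential phase. About 3 × 10^5 CFU per well went into MH with test compound (0–256 μg/mL) in DMSO vehicle. Plates were incubated at 37 °C for 16 h. MIC was the lowest concentration without growth visible by eye; three independent assays.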"}, "Staphylococcus aureus [2]": {"system": "Staphylococcus aureus", "test": "Antibacterial activity against vancomycin-resistant Staphylococcus aureus isolate 1 after 16 hrs by broth micro dilution method", "type": "functional", "settings": "isolate 1, 16 h", "summary_of_the_method": "as §1"}, "Staphylococcus aureus [3]": {"system": "Staphylococcus aureus", "test": "Antibacterial activity against Staphylococcus aureus ATCC 25923 after 16 hrs by broth micro dilution method", "type": "functional", "settings": "ATCC 25923, 16 h", "summary_of_the_method": "as §1"}, "Escherichia coli": {"system": "Escherichia coli", "test": "Antibacterial activity against Escherichia coli RFM795 harboring lptD gene mutant after 16 hrs by broth micro dilution method", "type": "functional", "settings": "RFM795, 16 h", "summary_of_the_method": "as §1"}, "Staphylococcus aureus [4]": {"system": "Staphylococcus aureus", "test": "Antibacterial activity against methicillin-resistant Staphylococcus aureus LAC JE2 after 16 hrs by broth micro dilution method", "type": "functional", "settings": "LAC JE2, 16 h", "summary_of_the_method": "as §1"}, "[5]": {"target": "T1, UDP-N-acetylglucosamine 1-carboxyvinyltransferase 1 (Staphylococcus aureus subsp. aureus N315, UniProt P84058)", "T1 sequence (P84058 whole entry)": "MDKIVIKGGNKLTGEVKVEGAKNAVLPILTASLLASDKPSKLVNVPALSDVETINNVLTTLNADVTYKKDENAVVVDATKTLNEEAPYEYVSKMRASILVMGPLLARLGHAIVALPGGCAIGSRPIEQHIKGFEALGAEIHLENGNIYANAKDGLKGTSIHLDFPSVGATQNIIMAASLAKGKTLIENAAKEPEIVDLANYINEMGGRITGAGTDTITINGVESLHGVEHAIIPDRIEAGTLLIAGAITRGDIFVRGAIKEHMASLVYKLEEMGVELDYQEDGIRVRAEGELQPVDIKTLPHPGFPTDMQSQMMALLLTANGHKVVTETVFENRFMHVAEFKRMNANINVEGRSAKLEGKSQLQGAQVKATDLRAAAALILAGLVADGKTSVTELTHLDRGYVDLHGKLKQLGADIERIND", "test": "Inhibition of GST-tagged Staphylococcus aureus MurA expressed in Escherichia coli BL21(DE3) cells preincubated with PEP and enzyme for 10 mins followed by UDP-GlcNAc addition measured after 3 hrs by HPLC analysis", "summary_of_the_method": "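Purified S. aureus MurA (GST tag cleaved off by PreScission protease, 350 nM) was preincubated 10 min with 300 μM PEP and albocycline (0–5000 μM) in 50 mM Tris, 2 mM KCl at 25 °C, in triplicate. UDP-GlcNAc was then added and the reaction run 3 h at room temperature. UDP-GlcNAc and EP-UDP-GlcNAc were separated by MonoQ anion-exchange HPLC with an ammonium bicarbonate gradient. Percent inhibition came from relative peak areas, and IC50 from a nonlinear dose-response fit.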"}, "[6]": {"system": "UDP-N-acetylglucosamine 1-carboxyvinyltransferase 2 (Staphylococcus aureus)", "test": "Inhibition of GST-tagged Staphylococcus aureus MurZ expressed in Escherichia coli BL21(DE3) cells preincubated with PEP and enzyme for 10 mins followed by UDP-GlcNAc addition measured after 3 hrs by HPLC analysis"}, "Staphylococcus aureus [7]": {"system": "Staphylococcus aureus", "test": "Antibacterial activity against vancomycin-intermediate Staphylococcus aureus Mu50 after 16 hrs by broth micro dilution method", "type": "functional", "settings": "Mu50, 16 h", "summary_of_the_method": "as §1"}, "[8]": {"target": "UDP-N-acetylglucosamine 1-carboxyvinyltransferase (Escherichia coli K-12) (UniProt P0A749)", "sequence (P0A749 whole entry)": "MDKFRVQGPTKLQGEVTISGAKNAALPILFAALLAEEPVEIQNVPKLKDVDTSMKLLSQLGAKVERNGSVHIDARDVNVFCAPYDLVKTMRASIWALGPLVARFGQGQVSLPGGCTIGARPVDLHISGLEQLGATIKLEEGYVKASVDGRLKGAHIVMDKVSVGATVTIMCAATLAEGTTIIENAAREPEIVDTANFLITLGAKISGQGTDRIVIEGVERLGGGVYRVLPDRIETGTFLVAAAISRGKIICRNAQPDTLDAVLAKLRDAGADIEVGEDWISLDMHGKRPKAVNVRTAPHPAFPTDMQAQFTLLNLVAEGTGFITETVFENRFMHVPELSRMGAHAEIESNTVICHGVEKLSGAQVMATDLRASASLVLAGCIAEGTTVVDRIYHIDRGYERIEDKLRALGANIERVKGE", "test": "Inhibition of GST-tagged Escherichia coli MurA expressed in Escherichia coli BL21(DE3) cells preincubated with PEP and enzyme for 10 mins followed by UDP-GlcNAc addition measured after 3 hrs by HPLC analysis", "summary_of_the_method": "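GST-tagged enzyme, GST removed by PreScission protease after glutathione affinity capture. Conditions: 50 mM Tris, 2 mM KCl, room temperature (25 °C), in triplicate. Enzyme preincubated 10 min with PEP and compound, then UDP-GlcNAc added. Substrate and product separated by MonoQ anion-exchange HPLC with an ammonium bicarbonate gradient. Percent inhibition taken from UDP-GlcNAc/EP-UDP-GlcNAc peak areas.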"}, "HepG2": {"system": "HepG2", "test": "Cytotoxicity against human HepG2 cells at <= 64 ug/ml by MTT assay", "type": "cell-based", "summary_of_the_method": "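HepG2 human hepatocellular carcinoma cells; colorimetric MTT cell proliferation assay; compound tested at final concentrations up to 64 μg/mL.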"}, "Staphylococcus aureus [9]": {"system": "Staphylococcus aureus", "test": "Antibacterial activity against methicillin-sensitive Staphylococcus aureus UAMS-1 after 16 hrs by broth micro dilution method", "type": "functional", "settings": "UAMS-1, 16 h", "summary_of_the_method": "as §1"}, "[10]": {"target": "T2, UDP-N-acetylglucosamine 1-carboxyvinyltransferase 1 (Staphylococcus aureus subsp. aureus N315) (UniProt P84058)", "T2 sequence (whole entry)": "T1 sequence (P84058 whole entry)", "test": "Inhibition of GST-tagged Staphylococcus aureus MurA expressed in Escherichia coli BL21(DE3) cells assessed as reduction in EP-UDP-GlcNAc production at 650 uM preincubated with PEP and enzyme for 10 mins followed by UDP-GlcNAc addition measured after 3 hrs by HPLC analysis", "summary_of_the_method": "(§2)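 Tag-cleaved S. aureus MurA, 1.0 μg. Preincubated 10 min on ice with 650 μM compound plus 400 μM PEP or 400 μM UDP-GlcNAc. Reaction started with 600 μM of the other substrate, then run 3 h at room temperature in triple replicates. UDP-GlcNAc and EP-UDP-GlcNAc separated by anion-exchange HPLC.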"}, "[11]": {"target": "T2, UDP-N-acetylglucosamine 1-carboxyvinyltransferase 1 (Staphylococcus aureus subsp. aureus N315)", "test": "Inhibition of GST-tagged Staphylococcus aureus MurA expressed in Escherichia coli BL21(DE3) cells assessed as reduction in EP-UDP-GlcNAc production at 650 uM preincubated with UDP-GlcNAc and enzyme for 10 mins followed by PEP addition measured after 3 hrs by HPLC analysis", "summary_of_the_method": "as §2"}, "Staphylococcus aureus [12]": {"system": "Staphylococcus aureus", "test": "Antibacterial activity against methicillin-resistant Staphylococcus aureus", "type": "functional", "summary_of_the_method": "as §1"}, "[13]": {"target": "T1, UDP-N-acetylglucosamine 1-carboxyvinyltransferase 1", "test": "Inhibition of Staphylococcus aureus MurA assessed as reduction in [3H]GlcNAc uptake"}}, "note": "Calls of active or inactive are those of the source. The rule behind the calls is not given here.", "data": [{"smiles": "CN[C@H](CC(C)C)C(=O)N[C@H]1C(=O)N[C@@H](CC(N)=O)C(=O)N[C@H]2C(=O)N[C@H]3C(=O)N[C@H](C(=O)N[C@H](C(=O)O)c4cc(O)cc(O)c4-c4cc3ccc4O)[C@H](O)c3ccc(c(Cl)c3)Oc3cc2cc(c3O[C@@H]2O[C@H](CO)[C@@H](O)[C@H](O)[C@H]2O[C@H]2C[C@](C)(N)[C@H](O)[C@H](C)O2)Oc2ccc(cc2Cl)[C@H]1O", "note": "[VANCOMYCIN]", "values": [{"measurement": "MIC", "setting": "Staphylococcus aureus [1]", "value": "> 64", "unit": "µg/mL"}, {"measurement": "MIC", "setting": "Staphylococcus aureus [2]", "value": "> 64", "unit": "µg/mL"}]}, {"smiles": "C[C@@H]1O[C@@H]1P(=O)(O)O", "note": "[FOSFOMYCIN]", "values": [{"measurement": "MIC", "setting": "Staphylococcus aureus [3]", "value": 32, "unit": "µg/mL"}, {"measurement": "MIC", "setting": "Escherichia coli", "value": 1, "unit": "µg/mL"}]}, {"smiles": "CO[C@H]1/C=C/[C@@](C)(O)/C=C/C(=O)O[C@H](C)[C@@H](C)CC/C=C/1C", "values": [{"measurement": "MIC", "setting": "Staphylococcus aureus [4]", "value": 2, "unit": "µg/mL"}, {"measurement": "IC50", "setting": "[5]", "value": 480, "unit": "µM"}, {"measurement": "inhibition", "setting": "[6]", "value": "inactive"}, {"measurement": "MIC", "setting": "Staphylococcus aureus [7]", "value": 2, "unit": "µg/mL"}, {"measurement": "inhibition", "setting": "[8]", "value": "inactive"}, {"measurement": "Activity", "setting": "HepG2", "value": "Non-Toxic"}, {"measurement": "MIC", "setting": "Staphylococcus aureus [9]", "value": 0.5, "unit": "µg/mL"}, {"measurement": "inhibition", "setting": "[10]", "value": "Active"}, {"measurement": "MIC", "setting": "Staphylococcus aureus [1]", "value": 1, "unit": "µg/mL"}, {"measurement": "MIC", "setting": "Staphylococcus aureus [2]", "value": 4, "unit": "µg/mL"}, {"measurement": "inhibition", "setting": "[11]", "value": "inactive"}, {"measurement": "MIC", "setting": "Staphylococcus aureus [3]", "value": 1, "unit": "µg/mL"}, {"measurement": "MIC", "setting": "Escherichia coli", "value": "> 256", "unit": "µg/mL"}, {"measurement": "MIC", "setting": "Staphylococcus aureus [12]", "value": "0.5 to 1", "unit": "µg/mL"}, {"measurement": "IC50", "setting": "[13]", "value": 112, "unit": "µM"}]}]}
